ChEMBL document CHEMBL4177575 (Bioorg Med Chem, 2017)
Activity calls are given as the source filed them. The rule behind the calls is not given here.

Key:
[1] = tested on: A549; test: Induction of apoptosis in human A549 cells assessed as necrotic cell level at 3 uM incubated for 48 hrs by Annexin VFITC and propidium iodide staining based flow cytometry (reference value: 2.69%); type: functional
In short: (§1)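 A549 cells seeded in RPMI 1640 and treated 48 h at 3, 6 or 12 µM. Cells then stained with Annexin V-FITC plus propidium iodide, 30 min at 4 °C in the dark, and analysed on a FACS Calibur flow cytometer.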

[2] = tested on: A549; test: Induction of morphological changes in human A549 cells assessed as induction of apoptotic bodies at 1.85 uM incubated for 12 hrs by acridine orange dye based inverted microscopy and fluorescence microscopy; type: functional, cell-based
In short: (§2)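 Untreated control included. A549 cells exposed 12 h at 1.85 μM, then single-stained with acridine orange. Nuclei and morphology examined by inverted and fluorescence microscopy.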

[3] = tested on: A549; test: Cytotoxicity against human A549 cells assessed as reduction in cell viability incubated for 72 hrs by MTT assay; type: functional, cell-based
In short: (§3)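 Cells grown in MEM with 10% FBS; about 4×10^3 cells per well, pre-incubated 24 h at 37 °C in 5% CO2, then exposed to compound for 72 h. Seven concentrations, threefold serial dilution from 100 ug/mL initial. MTT at 5 µg/mL terminal concentration for 4 h; formazan dissolved in DMSO, absorbance read at 492 nm against 630 nm reference. IC50 is the average of two determinations.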

[4] = tested on: A549; test: Induction of apoptosis in human A549 cells assessed as necrotic cell level at 12 uM incubated for 48 hrs by Annexin VFITC and propidium iodide staining based flow cytometry (reference value: 2.69%); type: functional; in short: as §1
[5] = molecular target: Serine/threonine-protein kinase B-raf (Homo sapiens, UniProt P15056); test: Inhibition of BRAF (unknown origin) incubated for 10 mins using FAM-labeled peptide and ATP by mobility shift assay
[6] = tested on: PC-3; test: Cytotoxicity against human PC3 cells assessed as reduction in cell viability incubated for 72 hrs by MTT assay; type: functional, cell-based; in short: as §3
[7] = tested on: A549; test: Induction of apoptosis in human A549 cells assessed as late apoptotic cell level at 6 uM incubated for 48 hrs by Annexin VFITC and propidium iodide staining based flow cytometry (reference value: 3.4%); type: functional; in short: as §1
[8] = tested on: HepG2; test: Cytotoxicity against human HepG2 cells assessed as reduction in cell viability incubated for 72 hrs by MTT assay; type: functional, cell-based; details: HepG2, 72 h; in short: as §3
[9] = molecular target: RAF proto-oncogene serine/threonine-protein kinase (Homo sapiens, UniProt P04049); test: Inhibition of CRAF (unknown origin) incubated for 10 mins using FAM-labeled peptide and ATP by mobility shift assay
In short: (§4)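 Mobility shift assay in 384-well plates. Compound, diluted from a 500 μM DMSO stock, preincubated with enzyme 10 min at room temperature. FAM-labelled peptide and ATP then added and the reaction run at 28 °C. Stopped with EDTA-containing buffer and read on Caliper. Inhibition = (max−conversion)/(max−min)×100, with DMSO wells as max and enzyme-free wells as min.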

[10] = molecular target: Hepatocyte growth factor receptor (Homo sapiens, UniProt P08581); test: Inhibition of c-MET (unknown origin) incubated for 10 mins using FAM-labeled peptide and ATP by mobility shift assay
In short: as §4, with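 “plates. Kinase buffer: 50 mM HEPES pH 7.5, 10 mM MgCl2, 0.0015% Brij-35, 2 mM DTT.” for “plates.”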

[11] = tested on: A549; test: Induction of apoptosis in human A549 cells assessed as necrotic cell level at 6 uM incubated for 48 hrs by Annexin VFITC and propidium iodide staining based flow cytometry (reference value: 2.69%); type: functional; in short: as §1
[12] = tested on: A549; test: Induction of apoptosis in human A549 cells assessed as early apoptotic cell level at 3 uM incubated for 48 hrs by Annexin VFITC and propidium iodide staining based flow cytometry (reference value: 0.64%); type: functional; in short: as §1
[13] = tested on: A549; test: Induction of apoptosis in human A549 cells assessed as viable cell level at 12 uM incubated for 48 hrs by Annexin VFITC and propidium iodide staining based flow cytometry (reference value: 93.27%); type: functional; in short: as §1
[14] = tested on: A549; test: Induction of morphological changes in human A549 cells assessed as induction of cell shrinking at 1.85 uM incubated for 12 hrs by acridine orange dye based inverted microscopy and fluorescence microscopy; type: functional; in short: as §2
[15] = tested on: A549; test: Induction of apoptosis in human A549 cells assessed as viable cell level at 3 uM incubated for 48 hrs by Annexin VFITC and propidium iodide staining based flow cytometry (reference value: 93.27%); type: functional; in short: as §1
[16] = molecular target: T1, Receptor-type tyrosine-protein kinase FLT3 (Homo sapiens, UniProt P36888); test: Inhibition of FLT3 (unknown origin) incubated for 10 mins using FAM-labeled peptide and ATP by mobility shift assay
T1 sequence (P36888 whole entry): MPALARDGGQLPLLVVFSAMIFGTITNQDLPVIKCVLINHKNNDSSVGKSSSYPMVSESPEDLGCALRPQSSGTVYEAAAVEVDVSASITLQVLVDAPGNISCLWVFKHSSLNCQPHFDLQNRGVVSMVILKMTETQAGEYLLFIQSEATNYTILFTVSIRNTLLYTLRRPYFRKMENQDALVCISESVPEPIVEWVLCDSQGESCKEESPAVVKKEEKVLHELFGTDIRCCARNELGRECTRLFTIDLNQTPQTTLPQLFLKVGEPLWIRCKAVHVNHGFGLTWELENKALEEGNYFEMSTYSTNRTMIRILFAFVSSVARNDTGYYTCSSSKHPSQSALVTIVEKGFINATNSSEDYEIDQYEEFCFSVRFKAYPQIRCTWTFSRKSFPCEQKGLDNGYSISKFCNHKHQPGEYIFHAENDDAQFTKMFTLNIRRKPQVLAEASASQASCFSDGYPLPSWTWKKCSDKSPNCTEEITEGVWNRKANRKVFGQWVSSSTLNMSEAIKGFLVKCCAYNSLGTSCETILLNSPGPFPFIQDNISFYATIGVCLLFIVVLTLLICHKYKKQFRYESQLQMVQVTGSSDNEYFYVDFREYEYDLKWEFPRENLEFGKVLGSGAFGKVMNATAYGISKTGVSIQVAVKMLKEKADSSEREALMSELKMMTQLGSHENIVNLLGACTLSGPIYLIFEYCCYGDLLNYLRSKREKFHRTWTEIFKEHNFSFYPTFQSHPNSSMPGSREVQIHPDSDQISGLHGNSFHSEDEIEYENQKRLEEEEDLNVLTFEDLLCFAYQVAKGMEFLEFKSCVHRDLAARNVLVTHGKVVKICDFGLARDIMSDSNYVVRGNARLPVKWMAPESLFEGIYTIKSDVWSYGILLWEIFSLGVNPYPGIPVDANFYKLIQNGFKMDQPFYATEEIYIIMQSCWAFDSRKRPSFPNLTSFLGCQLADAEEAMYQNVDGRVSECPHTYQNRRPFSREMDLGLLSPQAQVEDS
In short: as §4, with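 “plates. Kinase buffer: 50 mM HEPES pH 7.5, 10 mM MgCl2, 0.0015% Brij-35, 2 mM DTT.” for “plates.”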

[17] = tested on: A549; test: Induction of morphological changes in human A549 cells assessed as induction of DNA fragmentation at 1.85 uM incubated for 12 hrs by acridine orange dye based inverted microscopy and fluorescence microscopy; type: functional, cell-based; in short: as §2

Sequence of Hepatocyte growth factor receptor (P08581 whole entry): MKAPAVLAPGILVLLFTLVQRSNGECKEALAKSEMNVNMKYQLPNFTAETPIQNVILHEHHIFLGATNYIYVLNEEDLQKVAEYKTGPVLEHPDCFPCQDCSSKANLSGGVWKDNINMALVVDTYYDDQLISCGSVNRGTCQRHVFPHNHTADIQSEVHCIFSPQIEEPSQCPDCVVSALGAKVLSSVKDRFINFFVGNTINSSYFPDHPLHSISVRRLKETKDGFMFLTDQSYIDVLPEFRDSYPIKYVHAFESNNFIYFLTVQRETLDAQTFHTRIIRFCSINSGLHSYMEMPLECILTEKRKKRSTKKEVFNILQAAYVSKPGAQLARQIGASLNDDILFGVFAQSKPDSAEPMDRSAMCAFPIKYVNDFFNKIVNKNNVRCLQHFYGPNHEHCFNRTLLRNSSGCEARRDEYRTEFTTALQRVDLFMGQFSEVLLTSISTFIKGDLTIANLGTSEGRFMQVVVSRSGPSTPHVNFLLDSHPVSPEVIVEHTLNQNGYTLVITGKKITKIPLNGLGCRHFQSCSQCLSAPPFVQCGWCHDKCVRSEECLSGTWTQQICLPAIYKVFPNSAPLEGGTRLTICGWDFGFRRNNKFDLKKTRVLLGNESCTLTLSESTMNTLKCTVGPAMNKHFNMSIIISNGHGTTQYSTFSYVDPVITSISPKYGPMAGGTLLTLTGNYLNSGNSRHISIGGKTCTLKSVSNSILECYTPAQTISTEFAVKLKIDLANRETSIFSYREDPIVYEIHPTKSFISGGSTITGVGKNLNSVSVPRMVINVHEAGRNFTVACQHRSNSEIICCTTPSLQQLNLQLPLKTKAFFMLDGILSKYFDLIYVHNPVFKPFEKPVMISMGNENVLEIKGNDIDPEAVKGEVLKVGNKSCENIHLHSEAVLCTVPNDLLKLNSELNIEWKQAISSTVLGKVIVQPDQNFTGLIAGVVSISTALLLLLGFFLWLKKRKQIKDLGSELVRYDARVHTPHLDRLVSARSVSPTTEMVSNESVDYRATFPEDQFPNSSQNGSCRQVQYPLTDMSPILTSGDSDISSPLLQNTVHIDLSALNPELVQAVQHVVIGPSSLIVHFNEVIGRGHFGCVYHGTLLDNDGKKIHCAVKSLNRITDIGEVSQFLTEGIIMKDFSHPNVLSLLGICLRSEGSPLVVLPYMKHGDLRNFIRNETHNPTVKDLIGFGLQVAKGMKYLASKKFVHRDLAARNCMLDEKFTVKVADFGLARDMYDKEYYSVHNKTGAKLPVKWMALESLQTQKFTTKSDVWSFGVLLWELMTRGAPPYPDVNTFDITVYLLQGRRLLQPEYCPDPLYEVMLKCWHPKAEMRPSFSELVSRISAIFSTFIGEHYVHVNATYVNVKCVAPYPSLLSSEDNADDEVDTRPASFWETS
Sequence of RAF proto-oncogene serine/threonine-protein kinase (P04049 whole entry): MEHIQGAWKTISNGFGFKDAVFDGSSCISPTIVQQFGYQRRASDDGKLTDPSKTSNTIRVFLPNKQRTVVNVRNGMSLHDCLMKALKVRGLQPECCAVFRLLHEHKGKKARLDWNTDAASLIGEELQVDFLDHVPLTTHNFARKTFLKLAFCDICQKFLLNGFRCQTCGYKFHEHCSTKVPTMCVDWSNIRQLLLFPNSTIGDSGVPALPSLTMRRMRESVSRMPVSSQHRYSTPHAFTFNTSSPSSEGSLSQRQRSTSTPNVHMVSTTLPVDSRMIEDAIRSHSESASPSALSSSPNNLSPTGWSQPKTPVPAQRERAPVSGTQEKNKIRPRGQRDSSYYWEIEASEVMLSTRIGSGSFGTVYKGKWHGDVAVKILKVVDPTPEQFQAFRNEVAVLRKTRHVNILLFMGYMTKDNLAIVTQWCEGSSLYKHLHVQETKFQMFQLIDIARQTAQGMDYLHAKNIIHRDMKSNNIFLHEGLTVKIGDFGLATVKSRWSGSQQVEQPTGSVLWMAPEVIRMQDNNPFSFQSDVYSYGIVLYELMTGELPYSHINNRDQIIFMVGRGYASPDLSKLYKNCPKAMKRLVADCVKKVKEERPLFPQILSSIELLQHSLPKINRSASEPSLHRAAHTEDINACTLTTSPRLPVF
Sequence of Serine/threonine-protein kinase B-raf (P15056 whole entry): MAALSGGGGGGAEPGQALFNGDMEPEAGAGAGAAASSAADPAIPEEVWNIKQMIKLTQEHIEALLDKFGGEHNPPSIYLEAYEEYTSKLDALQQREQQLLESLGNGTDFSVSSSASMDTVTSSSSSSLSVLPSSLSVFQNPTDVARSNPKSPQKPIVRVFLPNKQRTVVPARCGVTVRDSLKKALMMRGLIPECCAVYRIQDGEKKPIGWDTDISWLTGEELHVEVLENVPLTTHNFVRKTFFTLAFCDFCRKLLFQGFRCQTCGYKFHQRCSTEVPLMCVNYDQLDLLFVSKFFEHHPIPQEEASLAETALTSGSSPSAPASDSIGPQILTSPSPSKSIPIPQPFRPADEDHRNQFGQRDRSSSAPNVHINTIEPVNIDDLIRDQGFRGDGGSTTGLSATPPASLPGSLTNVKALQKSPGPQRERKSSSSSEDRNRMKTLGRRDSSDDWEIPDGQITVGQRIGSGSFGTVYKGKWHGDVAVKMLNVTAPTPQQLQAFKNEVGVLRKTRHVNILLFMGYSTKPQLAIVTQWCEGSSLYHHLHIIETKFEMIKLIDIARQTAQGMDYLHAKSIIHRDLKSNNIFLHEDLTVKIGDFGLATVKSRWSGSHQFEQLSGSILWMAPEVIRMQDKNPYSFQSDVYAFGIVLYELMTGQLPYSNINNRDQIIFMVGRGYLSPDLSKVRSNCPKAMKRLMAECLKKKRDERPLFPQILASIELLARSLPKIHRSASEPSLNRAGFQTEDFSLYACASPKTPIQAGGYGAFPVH

## CNC(=O)c1cc(Oc2ccc(C3=NNC(c4cccc(Br)c4)C3)cc2)ccn1 (centres undefined)
[1]
  Activity: 4.49%
[2]
  Activity: Active
[3]
  Activity: Dose-dependent effect
[3]; A549, 72 h
  IC50: 2.84 µM
[4]
  Activity: 2.45%
[5]
  IC50: 3.4 µM
[6]
  Activity: Dose-dependent effect
[6]; PC-3, 72 h
  IC50: 3.54 µM
[7]
  Activity: 9.11%
[8]
  IC50: 1.85 µM
[9]
  IC50: 7.9 µM
[10]
  IC50: 0.54 µM
[11]
  Activity: 1.24%
[12]
  Activity: 2.2%
[13]
  Activity: 75.55%
[14]
  Activity: Active
[15]
  Activity: 88.8%
[16]
  IC50: 5.2 µM
[17]
  Activity: Active
